# Test results as given in ChEMBL document CHEMBL1148178, “Dicranin, an antimicrobial and 15-lipoxygenase inhibitor from the moss Dicranum scoparium” (1993).
# Active and inactive are the calls of the source. The calls are words filed in the database; no cut-off is given here.
# Key:
# Bacillus subtilis [1] = assay: Antibacterial activity against Bacillus subtilis NCIB 3610 at 75 ug/disk after 24 hrs by disk diffusion assay; type: functional; settings: read-out: Diameter of inhibition zone
# How it was run: (§1)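 Sterile 6 mm filter-paper disc bearing sample set in the centre of a Petri dish of 15 ml plate count agar. Overlaid with 3 ml soft nutrient agar (nutrient broth + 0.7% agar) seeded with 1% of a 16–18 h culture of the test strain. Read-out is the diameter of the growth-free zone around the disc.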
# Staphylococcus aureus [2] = assay: Antibacterial activity against Staphylococcus aureus T-AQ 49/YF29 at 75 ug/disk after 24 hrs by disk diffusion assay; type: functional; settings: read-out: Diameter of inhibition zone; how it was run: as §1
# Bacillus cereus [3] = assay: Antibacterial activity against Bacillus cereus NCIB 3329 at 10 ug/disk after 24 hrs by disk diffusion assay; type: functional; settings: read-out: Diameter of inhibition zone; how it was run: as §1
# Staphylococcus aureus [4] = assay: Antibacterial activity against Staphylococcus aureus T-AQ 49/YF29 at 10 ug/disk after 24 hrs by disk diffusion assay; type: functional; settings: read-out: Diameter of inhibition zone; how it was run: as §1
# [5] = tested on: Geobacillus stearothermophilus; assay: Antibacterial activity against Bacillus stearothermophilus NCA 1518 at 500 ug/disk after 24 hrs by disk diffusion assay; type: functional; settings: read-out: Diameter of inhibition zone; how it was run: as §1
# Bacillus cereus [6] = assay: Antibacterial activity against Bacillus cereus NCIB 3329 at 100 ug/disk after 24 hrs by disk diffusion assay; type: functional; settings: read-out: Diameter of inhibition zone; how it was run: as §1
# Bacillus cereus [7] = assay: Antibacterial activity against Bacillus cereus NCIB 3329 at 250 ug/disk after 24 hrs by disk diffusion assay; type: functional; settings: read-out: Diameter of inhibition zone; how it was run: as §1
# Staphylococcus aureus [8] = assay: Antibacterial activity against Staphylococcus aureus T-AQ 49/YF29 at 250 ug/disk after 24 hrs by disk diffusion assay; type: functional; settings: read-out: Diameter of inhibition zone; how it was run: as §1
# Bacillus subtilis [9] = assay: Antibacterial activity against Bacillus subtilis NCIB 3610 at 25 ug/disk after 24 hrs by disk diffusion assay; type: functional; settings: read-out: Diameter of inhibition zone; how it was run: as §1
# Staphylococcus aureus [10] = assay: Antibacterial activity against Staphylococcus aureus T-AQ 49/YF29 at 100 ug/disk after 24 hrs by disk diffusion assay; type: functional; settings: read-out: Diameter of inhibition zone; how it was run: as §1
# Pseudomonas aeruginosa = assay: Antibacterial activity against Pseudomonas aeruginosa ATCC 10145 at 1 mg/disk after 24 hrs by disk diffusion assay; type: functional, organism-based; how it was run: as §1
# Bacillus cereus [11] = assay: Antibacterial activity against Bacillus cereus NCIB 3329 at 500 ug/disk after 24 hrs by disk diffusion assay; type: functional; settings: read-out: Diameter of inhibition zone; how it was run: as §1
# [12] = tested on: Geobacillus stearothermophilus; assay: Antibacterial activity against Bacillus stearothermophilus NCA 1518 at 25 ug/disk after 24 hrs by disk diffusion assay; type: functional; settings: read-out: Diameter of inhibition zone; how it was run: as §1
# Pseudomonas putida = assay: Antibacterial activity against Pseudomonas putida T-AQ 18/YF18 at 1 mg/disk after 24 hrs by disk diffusion assay; type: functional, organism-based; how it was run: as §1
# Bacillus subtilis [13] = assay: Antibacterial activity against Bacillus subtilis NCIB 3610 at 1000 ug/disk after 24 hrs by disk diffusion assay; type: functional; settings: read-out: Diameter of inhibition zone; how it was run: as §1
# Bacillus cereus [14] = assay: Antibacterial activity against Bacillus cereus NCIB 3329 at 25 ug/disk after 24 hrs by disk diffusion assay; type: functional; settings: read-out: Diameter of inhibition zone; how it was run: as §1
# Bacillus cereus [15] = assay: Bactericidal activity against Bacillus cereus NCIB 3329 at 150 ug/ml by liquid culture assay; type: functional, organism-based
# How it was run: (§2)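 Wells hold brain heart infusion (200 µl) plus 50 µl inoculum at 10³–10⁵ cfu/ml, with dicranin added as the sodium salt in water (10–200 μg/ml tested). Cultures are incubated at the strain's optimal growth temperature. Duplicate 100 µl samples are taken at 0, 2, 4, 6, 8 and 24 h, diluted in tryptone salt to 10–500 bacteria/plate, plated on plate count agar, and colonies counted after 24 h.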
# [16] = tested on: Geobacillus stearothermophilus; assay: Antibacterial activity against Bacillus stearothermophilus NCA 1518 at 250 ug/disk after 24 hrs by disk diffusion assay; type: functional; settings: read-out: Diameter of inhibition zone; how it was run: as §1
# Bacillus subtilis [17] = assay: Antibacterial activity against Bacillus subtilis NCIB 3610 at 100 ug/disk after 24 hrs by disk diffusion assay; type: functional; settings: read-out: Diameter of inhibition zone; how it was run: as §1
# [18] = tested on: Geobacillus stearothermophilus; assay: Bactericidal activity against Bacillus stearothermophilus NCA 1518 at 50 to 150 ug/ml upto 4 hrs by liquid culture assay; type: functional, organism-based; how it was run: as §2
# Bacillus subtilis [19] = assay: Antibacterial activity against Bacillus subtilis NCIB 3610 at 10 ug/disk after 24 hrs by disk diffusion assay; type: functional; settings: read-out: Diameter of inhibition zone; how it was run: as §1
# Bacillus cereus [20] = assay: Antibacterial activity against Bacillus cereus NCIB 3329 at 75 ug/disk after 24 hrs by disk diffusion assay; type: functional; settings: read-out: Diameter of inhibition zone; how it was run: as §1
# Enterococcus faecalis = assay: Antibacterial activity against Streptococcus faecalis NCIB 775 after 24 hrs by disk diffusion assay; type: functional, organism-based; how it was run: as §1
# Escherichia coli = assay: Antibacterial activity against Escherichia coli B74-1 at 1 mg/disk after 24 hrs by disk diffusion assay; type: functional, organism-based; how it was run: as §1
# Salmonella typhimurium = assay: Antibacterial activity against Salmonella Typhimurium NCIB 10248 at 1 mg/disk after 24 hrs by disk diffusion assay; type: functional, organism-based; settings: Salmonella enterica subsp. enterica serovar Typhimurium; how it was run: as §1
# [21] = tested on: Geobacillus stearothermophilus; assay: Bactericidal activity against sBacillus stearothermophilus NCA 1518 at 200 ug/ml by liquid culture assay; type: functional, organism-based; how it was run: as §2
# Bacillus cereus [22] = assay: Antibacterial activity against Bacillus cereus NCIB 3329 at 50 ug/disk after 24 hrs by disk diffusion assay; type: functional; settings: read-out: Diameter of inhibition zone; how it was run: as §1
smiles,measurement,setting,value
CC/C=C\C/C=C\C/C=C\CC#CCCCCC(=O)O [DICRANIN],zone of inhibition at 75 µg/disc,Bacillus subtilis [1],13 mm
same,zone of inhibition at 75 µg/disc,Staphylococcus aureus [2],12 mm
same,zone of inhibition at 10 µg/disc,Bacillus cereus [3],0 mm
same,zone of inhibition at 10 µg/disc,Staphylococcus aureus [4],0 mm
same,zone of inhibition at 500 µg/disc,[5],32 mm
same,zone of inhibition at 100 µg/disc,Bacillus cereus [6],15 mm
same,zone of inhibition at 250 µg/disc,Bacillus cereus [7],19 mm
same,zone of inhibition at 250 µg/disc,Staphylococcus aureus [8],21 mm
same,zone of inhibition at 25 µg/disc,Bacillus subtilis [9],8 mm
same,zone of inhibition at 100 µg/disc,Staphylococcus aureus [10],16 mm
same,Activity,Pseudomonas aeruginosa,inactive
same,zone of inhibition at 500 µg/disc,Bacillus cereus [11],22 mm
same,zone of inhibition at 25 µg/disc,[12],9 mm
same,Activity,Pseudomonas putida,inactive
same,zone of inhibition at 1000 µg/disc,Bacillus subtilis [13],20 mm
same,zone of inhibition at 25 µg/disc,Bacillus cereus [14],9 mm
same,Activity,Bacillus cereus [15],Active
same,zone of inhibition at 250 µg/disc,[16],26 mm
same,zone of inhibition at 100 µg/disc,Bacillus subtilis [17],13 mm
same,Activity,[18],Active
same,zone of inhibition at 10 µg/disc,Bacillus subtilis [19],0 mm
same,zone of inhibition at 75 µg/disc,Bacillus cereus [20],11 mm
same,Activity,Enterococcus faecalis,Active
same,Activity,Escherichia coli,inactive
same,Activity,Salmonella typhimurium,inactive
same,Activity,[21],Active
same,zone of inhibition at 50 µg/disc,Bacillus cereus [22],10 mm
